Measured values as given in ChEMBL document CHEMBL1129298, “Nonpeptide angiotensin II receptor antagonists: synthesis, biological activities, and structure-activity relationships of imidazole-5-carboxylic acids bearing alkyl, alkenyl, and hydroxyalkyl substituents at the 4-position and their related compounds” (J Med Chem, 1996).

Legend:
Assay type in all cases: functional
Rattus norvegicus [1] = assay: Inhibitory activity against AII-Induced Pressor response at 0.03 mg/Kg at 6 hour
Summary of the method: (§1)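 Male Wistar-Imamichi rats (300–400 g) cannulated under pentobarbital (50 mg/kg ip), fasted 24 h, tested conscious the next day. AII 50 ng/kg iv was repeated until constant, then compound in 50% aqueous DMF given orally. AII was repeated over 8 h, and mean blood pressure response inhibition (%) was recorded at 1, 3, 6 h. n = 3–5.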

Rattus norvegicus [2] = assay: Inhibitory activity against AII-Induced Pressor response at 0.1 mg/Kg at 1 hr; summary of the method: as §1
Rattus norvegicus [3] = assay: Inhibitory activity against AII-Induced Pressor response at 0.03 mg/Kg at 1 hr; summary of the method: as §1
Rattus norvegicus [4] = assay: Inhibitory activity against AII-Induced Pressor response at 0.3 mg/Kg at 1 hr; summary of the method: as §1
Rattus norvegicus [5] = assay: Inhibitory activity against AII-Induced Pressor response at 0.3 mg/Kg at 6 hour; summary of the method: as §1
Rattus norvegicus [6] = assay: Inhibitory activity against AII-Induced Pressor response at 0.3 mg/Kg at 3 hour; summary of the method: as §1
Rattus norvegicus [7] = assay: Inhibitory activity against AII-Induced Pressor response at 0.03 mg/Kg at 3 hour; summary of the method: as §1
Rattus norvegicus [8] = assay: Inhibitory activity against AII-Induced Pressor response at 0.1 mg/Kg at 3 hour; summary of the method: as §1
Rattus norvegicus [9] = assay: Inhibitory activity against AII-Induced Pressor response at 0.1 mg/Kg at 6 hour; summary of the method: as §1

CCCc1nc(C(C)(C)O)c(C(=O)OCOC(=O)C(C)(C)C)n1Cc1ccc(-c2ccccc2-c2nn[nH]n2)cc1
inhibition in vivo at 0.03 mg/kg (Rattus norvegicus [1]): 43%
inhibition in vivo at 0.1 mg/kg (Rattus norvegicus [2]): 75%
inhibition in vivo at 0.03 mg/kg (Rattus norvegicus [3]): 29%
inhibition in vivo at 0.3 mg/kg (Rattus norvegicus [4]): 76%
inhibition in vivo at 0.3 mg/kg (Rattus norvegicus [5]): 90%
inhibition in vivo at 0.3 mg/kg (Rattus norvegicus [6]): 85%
inhibition in vivo at 0.03 mg/kg (Rattus norvegicus [7]): 41%
inhibition in vivo at 0.1 mg/kg (Rattus norvegicus [8]): 84%
inhibition in vivo at 0.1 mg/kg (Rattus norvegicus [9]): 70%
